Source: PMC9066701 (RSC Advances, 2019)
Where two headings read alike, the source gives them in different places.

Columns and labels:
HepG-2 cells [1] = assay: Mitochondrial membrane potential by JC-1 staining; assay type: cell-based, human; details: HepG-2, 30 μM, 48 hours, negative control 5.42
[2] = tested on: BGC803 human gastric cancer cell line; assay: MTT cytotoxicity assay, BGC803; assay type: cell-based; details: read-out: IC50 BGC803
In short: (§1)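 Adherent cells kept in DMEM with 10% FBS at 37 °C, 5% CO2, seeded at 5 × 10^3 cells per well and left overnight. Test compound in DMF diluted in medium (DMF final < 0.4%) for 48 h at 37 °C. MTT (5 mg mL−1) added for 4 h, formazan dissolved in DMSO, A570 read. IC50 from % inhibition versus log concentration; cisplatin run as reference.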

[3] = tested on: HepG-2 human hepatocellular carcinoma cell line; assay: MTT cytotoxicity assay, HepG-2; assay type: cell-based; details: read-out: IC50 HepG-2
In short: as §1

[4] = tested on: MCF-7 human breast carcinoma cell line; assay: MTT cytotoxicity assay, MCF-7; assay type: cell-based; details: read-out: IC50 MCF-7
In short: as §1

[5] = tested on: NCI-H460 large cell lung cancer cell line; assay: MTT cytotoxicity assay, NCI-H460; assay type: cell-based; details: read-out: IC50 NCI-H460
In short: as §1

[6] = tested on: SGC7901 gastric cancer cell line; assay: MTT cytotoxicity assay, SGC7901; assay type: cell-based; details: read-out: IC50 SGC7901, 48 h drug exposure
In short: as §1

[7] = tested on: SGC7901/CDDP cisplatin-resistant gastric cancer cell line; assay: MTT cytotoxicity assay, SGC7901/CDDP; assay type: cell-based; details: read-out: IC50 SGC7901/CDDP, 48 h drug exposure
In short: as §1

[8] = tested on: HUVEC human umbilical vein endothelial cell line; assay: MTT cytotoxicity assay, HUVEC; assay type: cell-based; details: read-out: IC50 HUVEC, 48 h drug exposure, normal cells
In short: as §1

HepG-2 cells [9] = assay: Annexin V-FITC/PI apoptosis assay by flow cytometry; assay type: cell-based, human; details: HepG-2, 50 μM, 24 hours
[10] = reported for kiteplatin; same experimental conditions; cited from earlier work
[11] = PBS, 37 °C, pH 7.0; cited from earlier work

Molecule: N#CC(C#N)=NNc1cccc(Cl)c1 [CCCP, carbonylcyanide-m-chlorophenylhydrazone]
- Red-green fluorescence ratio (FL2/FL1) (HepG-2 cells [1]): 0.04

Molecule: N.N.O=C([O-])C1(C(=O)[O-])CCC1.[Pt+2] [Carboplatin, carboplatin]
- IC50 ([2]; MTT assay, 48 h drug exposure): 77.1 ± 5.35 µM
- IC50 ([3]; MTT assay, 48 h drug exposure): 42.3 ± 2.55 µM
- IC50 ([4]; MTT assay, 48 h drug exposure): 179 ± 10.6 µM
- IC50 ([5]; MTT assay, 48 h drug exposure): 52.9 ± 4.98 µM
- Red-green fluorescence ratio (FL2/FL1) (HepG-2 cells [1]): 2.56

Molecule: N.N.[Cl][Pt][Cl] [Cisplatin, cisplatin]
- IC50 ([2]; MTT assay, 48 h drug exposure): 21.6 ± 1.35 µM
- IC50 ([3]; MTT assay, 48 h drug exposure): 27.8 ± 2.56 µM
- IC50 ([4]; MTT assay, 48 h drug exposure): 29.2 ± 1.38 µM
- IC50 ([5]; MTT assay, 48 h drug exposure): 14.8 ± 1.35 µM
- IC50 [6]: 9.96 ± 0.87 µM
- IC50 [7]: 35.6 ± 2.55 µM
- IC50 [8]: 36.9 ± 2.23 µM
- apoptotic rate (early + late) (HepG-2 cells [9]): 28.79%
- Red-green fluorescence ratio (FL2/FL1) (HepG-2 cells [1]): 0.54

Molecule: O=C(O)C(Cl)Cl [DCA, Dichloroacetate]
- IC50 ([2]; Homo sapiens, BGC803, 48 h): > 100 µM
- IC50 ([3]; Homo sapiens, HepG2, 48 h): > 100 µM
- IC50 ([4]; Homo sapiens, MCF7, 48 h): > 100 µM
- IC50 ([5]; Homo sapiens, NCI-H460, 48 h): > 100 µM
- Red-green fluorescence ratio (FL2/FL1) (HepG-2 cells [1]): 4.17

Molecule: O=C1[O][Pt]2([NH][C@@H]3CCCC[C@H]3[NH]2)[O]C1=O [Oxaliplatin, oxaliplatin]
- IC50 ([2]; MTT assay, 48 h drug exposure): 29.1 ± 1.65 µM
- IC50 ([3]; MTT assay, 48 h drug exposure): 26.5 ± 2.55 µM
- IC50 ([4]; MTT assay, 48 h drug exposure): 41.3 ± 3.43 µM
- IC50 ([5]; MTT assay, 48 h drug exposure): 13.4 ± 1.13 µM
- IC50 [6]: 13.5 ± 1.55 µM
- IC50 [7]: 99.4 ± 5.23 µM
- IC50 [8]: 51 ± 4.42 µM
- apoptotic rate (early + late) (HepG-2 cells [9]): 21.74%
- Red-green fluorescence ratio (FL2/FL1) (HepG-2 cells [1]): 0.94

Molecule: NC1CCC(N)CC1.[Cl][Pt+2][Cl] (stereo not shown) [kiteplatin]
- half-life [10]: 1 h

Molecule: ct-[Pt(NH3)2(TFA)2(CBCDA)] [ct-[Pt(NH3)2(TFA)2(CBCDA)] (5)]
- t1/2 [11]: 2.37 h
